The results in this text go back to ChEMBL document CHEMBL3227955, “Studies on the mechanism of antiviral action of 1-(beta-D-ribofuranosyl)-1,2,4-triazole-3-carboxamide (ribavirin)” (J Med Chem, 1979).

Molecules are shown by their SMILES. Activity calls are given as the source filed them. No cut-off for these calls is given here.

Molecular target in one experiment: not listed separately
The experiment is described as follows: Inhibition of rat spleen IMP dehydrogenase using NAD and IMP up to 1 hr. In kind it is tissue-based. A digest of the protocol: (§1)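 Rat spleen IMP dehydrogenase was the 30–40% (NH4)2SO4 fraction, dialyzed, at 0.66 mg protein/mL. Buffer was 0.1 M phosphate pH 7.7 with 1 mM EDTA, 0.5 mM 2-mercaptoethanol and 0.2 mM each NAD and IMP, started with IMP. A340 change against a no-IMP blank was followed at 37 °C for up to 1 h. Activity was expressed relative to the no-inhibitor rate.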
A word on the IC50: it is the concentration that gives 50% inhibition. As to `O=C(O)c1ncn([C@@H]2O[C@H](COP(=O)(O)O)[C@@H](O)[C@H]2O)n1`, the IC50 stood at 70 µM. `NC(=O)c1ncn([C@@H]2O[C@H](COP(=O)(O)O)[C@@H](O)[C@H]2O)n1` [RIBAVIRIN MONOPHOSPHATE] yielded an IC50 of 2 µM.

The species entered for a further experiment is Rattus norvegicus. The experiment is described as follows: Inhibition of rat spleen IMP dehydrogenase using NAD and IMP at 200 uM up to 1 hr. It is filed as tissue-based. In outline: as §1
Take `O=P(O)(O)OC[C@H]1O[C@@H](n2cncn2)[C@H](O)[C@@H]1O`: the inhibition result is “inactive”. Same read-out and setting: the same measure for `CO[C@H]1[C@@H](O)[C@H](n2cnc(C(N)=O)n2)O[C@@H]1COP(=O)(O)O`: “inactive”.

Take `CO[C@@H]1[C@H](O)[C@@H](COP(=O)(O)O)O[C@H]1n1cnc(C(N)=O)n1`: the inhibition result is “inactive”.

The species entered for the next experiment is Rattus norvegicus. The experiment is described as follows: Activity at rat liver nucleoside kinase assessed as phosphorylation using [gamma-32P]-ATP after 10 to 20 mins. A digest of the protocol: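 Rat liver nucleoside kinase was the 55–90% (NH4)2SO4 fraction of the 144000g supernatant, dialyzed. The medium was 50 mM Tris-HCl pH 8.0, 5 μM MgCl2 (so in the source), 25 mM KCl, 1 mM [γ-32P]ATP, and pyruvate kinase with 2 mM phosphoenolpyruvate. Incubation was 10 or 20 min at 37 °C, stopped by 1 min at 100 °C. Liberated Pi was precipitated with added 0.1 mM K2HPO4.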
For the molecule `O=C(O)c1ncn([C@@H]2O[C@H](CO)[C@@H](O)[C@H]2O)n1`, the outcome was inactive. Turning to `OC[C@H]1O[C@@H](n2cncn2)[C@H](O)[C@@H]1O`, the outcome was inactive.

With `NC(=O)c1ncn([C@@H]2O[C@H](CO)[C@@H](O)[C@H]2O)n1`, the outcome was Active. Consider `Nc1ncnc2c1ncn2[C@@H]1O[C@H](CO)[C@@H](O)[C@H]1O`, for which the outcome was Active. On to `CO[C@H]1[C@@H](O)[C@H](n2cnc(C(N)=O)n2)O[C@@H]1CO`, for which the outcome was inactive. Still for that read-out and setting: the same measure for `CO[C@@H]1[C@H](O)[C@@H](CO)O[C@H]1n1cnc(C(N)=O)n1`: “inactive”.
